Experiments:
[1] = Inhibition of tubulin polymerization
Procedure, shortened: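 Tubulin (3 mg/mL HTS) in G-PEM buffer plus 5% glycerol, prepared at 4 °C, incubated at 37 °C with or without compound. Polymerization followed by A340 over 60 min. Polymer taken as the AUC, with untreated control AUC set to 100%. IC50 derived by non-linear regression.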

A498 = experiment: Growth inhibition of human A498 cells after 48 hrs by SRB assay; type: functional; conditions: A498, 48 h; for TGI: read-out: pTGI (converted)
Procedure, shortened: (§1)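 NCI 60-cell-line screen. Cells grown in RPMI1640 with 5% fetal calf serum and 2 mM L-glutamine, with inoculum density set by cell line. Preincubated 24 h, then given compound in DMSO at 10^-4 to 10^-8 M (five 10-fold steps) for 48 h continuous exposure. Growth measured by SRB protein assay. GI50, TGI and LC50 reported as –log molar.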

NCI/ADR-RES = experiment: Growth inhibition of human NCI/ADR-RES cells after 48 hrs by SRB assay; type: functional; conditions: for TGI: read-out: pTGI (converted); procedure, shortened: as §1
IGROV-1 = experiment: Growth inhibition of human IGROV1 cells after 48 hrs by SRB assay; type: functional; conditions: IGROV-1, 48 h; for TGI: read-out: pTGI (converted); procedure, shortened: as §1
RXF 393 = experiment: Growth inhibition of human RXF393 cells after 48 hrs by SRB assay; type: functional; conditions: RXF 393, 48 h; procedure, shortened: as §1
786-0 = experiment: Growth inhibition of human 786-0 cells after 48 hrs by SRB assay; type: functional; conditions: 786-0, 48 h; for TGI: read-out: pTGI (converted); procedure, shortened: as §1
EKVX = experiment: Growth inhibition of human EKVX cells after 48 hrs by SRB assay; type: functional; conditions: for TGI: read-out: pTGI (converted); procedure, shortened: as §1
MDA-MB-468 = experiment: Growth inhibition of human MDA-MB-468 cells after 48 hrs by SRB assay; type: functional; conditions: MDA-MB-468, 48 h; for TGI: read-out: pTGI (converted); procedure, shortened: as §1
[2] = Growth inhibition of human Hs 578T cells after 48 hrs by SRB assay; type: functional; conditions: for TGI: read-out: pTGI (converted); procedure, shortened: as §1
OVCAR-3 = experiment: Growth inhibition of human OVCAR-3 cells after 48 hrs by SRB assay; type: functional; conditions: OVCAR-3, 48 h; for TGI: read-out: pTGI (converted); procedure, shortened: as §1
NCI-H460 = experiment: Growth inhibition of human NCI-H460 cells after 48 hrs by SRB assay; type: functional; conditions: NCI-H460, 48 h; for TGI: read-out: pTGI (converted); procedure, shortened: as §1
KM12 = experiment: Growth inhibition of human KM12 cells after 48 hrs by SRB assay; type: functional; conditions: KM12, 48 h; for TGI: read-out: pTGI (converted); procedure, shortened: as §1
HL-60(TB) = experiment: Growth inhibition of human HL-60(TB) cells after 48 hrs by SRB assay; type: functional; conditions: HL-60, 48 h; for TGI: read-out: pTGI (converted)
Procedure, shortened: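 NCI 60-cell-line screen: cells grown in RPMI1640 with 5% fetal calf serum and 2 mM L-glutamine, preincubated 24 h, then exposed to compound in DMSO at five concentrations (10^-4 to 10^-8 M) for 48 h continuous exposure. Growth estimated by sulforhodamine B protein assay; reported as pGI50 (-log molar concentration inhibiting net cell growth by 50%).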

HCC 2998 = experiment: Growth inhibition of human HCC2998 cells after 48 hrs by SRB assay; type: functional; conditions: HCC 2998, 48 h; procedure, shortened: as §1

Row | SMILES | IC50 [1] [µM] | GI50 (A498) [nM] | TGI (A498) [µM] | GI50 (NCI/ADR-RES) [nM] | TGI (NCI/ADR-RES) [nM] | GI50 (IGROV-1) [nM] | TGI (IGROV-1) [µM] | GI50 (RXF 393) [nM] | GI50 (786-0) [nM] | TGI (786-0) [µM] | GI50 (EKVX) [nM] | TGI (EKVX) [nM] | GI50 (MDA-MB-468) [nM] | TGI (MDA-MB-468) [nM] | GI50 [2] [nM] | TGI [2] [µM] | GI50 (OVCAR-3) [nM] | TGI (OVCAR-3) [µM] | GI50 (NCI-H460) [nM] | TGI (NCI-H460) [µM] | also measured
1 | COc1cc(C2=NN(C(C)=O)C(c3cc(OC)c(OC)c(OC)c3)C2)ccc1O (stereo unspecified) | 8.56 | 251 | 3.98 | 251 | > 100000 | 501 | > 100 | 126 | 398 | > 100 | 794 | > 100000 | 251 | 794 | 200 | 0.631 | 251 | 0.631 | 398 | 15.8 | GI50 (KM12): 251 nM; TGI (KM12): > 100 µM; GI50 (HL-60(TB)): 158 nM; TGI (HL-60(TB)): 501 nM
2 | CCN(CC)c1ccc(C2=NN(C(C)=O)C(c3cc(OC)c(OC)c(OC)c3)C2)cc1 (stereo unspecified) | 8.09 | 316 | 2.51 | 200 | 501 | 794 | 31.6 | 398 | 501 | 12.6 | 398 | 2510 | 251 | 631 | 316 | 25.1 | 398 | 10 | 398 | 2 | TGI (RXF 393; read-out: pTGI (converted)): 2510 nM; GI50 (KM12): 316 nM; TGI (KM12): 12.6 µM; GI50 (HL-60(TB)): 126 nM; TGI (HL-60(TB)): 501 nM; GI50 (HCC 2998): 794 nM; TGI (HCC 2998; read-out: pTGI (converted)): 7.94 µM
